Measurements from ChEMBL document CHEMBL5335784, “Discovery of a novel 1,3,4-oxadiazol-2-one-based NLRP3 inhibitor as a pharmacological agent to mitigate cardiac and metabolic complications in an experimental model of diet-induced metaflammation” (Eur J Med Chem, 2023).
The source made the active and inactive calls. The calls are words filed in the database; no cut-off is given here.

Columns and labels:
[1] = Drug metabolism in PBS assessed as half time for compound hydrolysis to 2-(5-(2-Chlorobenzyl)-2-oxo-1,3,4-oxadiazol-3(2H)-yl)acetic acid at 100 uM at pH 7.4 by RP-HPLC analysis; type: ADME
In short: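 Compound added from 10 mM DMSO stock to 50 mM PBS, pH 7.4, 37 °C. Sampled over 48 h and quantified by RP-HPLC (phenyl column, 226/254 nm) against external standards of ester and acid.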

Rattus norvegicus [2] = experiment: Antiinflammatory activity against high fat diet fed-induced metaflammation Wistar rat model assessed as reduction in HFD-induced metabolic alterations by measuring increase in HDL cholesterol level in plasma at 20 mg/kg/day, ip administered for 4 weeks; type: functional, organism-based
In short: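 Rats fed HFD or SD for 12 weeks, dosed 20 mg/kg/day i.p. in saline/2% DMSO/5% Cremophor-EL during the final 28 days. Serum obtained after sacrifice by centrifuging blood at 2000 x g, 10 min, 4 °C. Glucose read by glucometer; total, HDL and LDL cholesterol and triglycerides measured with commercial kits. n=6–7 per group.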

Rattus norvegicus [3] = experiment: Antiinflammatory activity against high fat diet fed-induced metaflammation Wistar rat model assessed as reduction in serum TNF-alpha level at 20 mg/kg/day, ip administered for 4 weeks by ELISA; type: functional, organism-based
In short: (§1)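 Male Wistar rats on HFD or SD for 12 weeks received 20 mg/kg/day i.p. (saline, 2% DMSO, 5% Cremophor-EL) or vehicle for the last 28 days. Circulating IL-1β, TNF-α, BNP and Gal-3 quantified by ELISA in blood collected after sacrifice. n=6–7 per group.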

Rattus norvegicus [4] = experiment: Antiinflammatory activity against high fat diet fed-induced metaflammation Wistar rat model assessed as reduction in serum IL-1 beta level at 20 mg/kg/day, ip administered for 4 weeks by ELISA; type: functional, organism-based; in short: as §1

- half-life at 100 µM [1]: > 48 h
SMILES: CCOC(=O)Cn1nc(Cc2ccccc2Cl)oc1=O
- Activity (Rattus norvegicus [2]): Active
- Activity (Rattus norvegicus [3]): Active
- Activity (Rattus norvegicus [4]): Active
